Activity and IC50 data for 28 compounds are collected here from ChEMBL document CHEMBL2202994, “Heteroaryl urea inhibitors of fatty acid amide hydrolase: structure-mutagenicity relationships for arylamine metabolites” (Bioorg Med Chem Lett, 2012).

Data set [1] relates to Salmonella typhimurium. Briefly: Genotoxicity in Salmonella typhimurium TAMix by Ames test in presence of S9 fractions. As to conditions: salmonella enterica subsp. enterica serovar typhimurium. It counts as toxicity, organism-based, S9 Fraction. The essentials:
(§1)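 Ames II liquid fluctuation microplate variant of the bacterial reverse mutation assay, run on the free heteroaryl amines released from the urea inhibitors. The TAMix strain mixture (TA7001–TA7006) detects base-pair substitutions and TA98 detects frameshift mutations. For metabolic activation, compounds were preincubated with rat liver S9 extract or run without it. Results were scored as positive or negative.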
(In general: In the Ames test, an excess of revertant colonies over the control signals mutagenicity.)

Data set [2] concerns Salmonella typhimurium. As to the kind of experiment: Genotoxicity in Salmonella typhimurium TA98 by Ames test in absence of S9 fractions. The class given is toxicity, organism-based. As to conditions: salmonella enterica subsp. enterica serovar typhimurium. In short, it runs like this: as §1
The test system of data set [3] is Salmonella typhimurium. Briefly: Genotoxicity in Salmonella typhimurium TA98 by Ames test in presence of S9 fractions. It counts as toxicity, organism-based, S9 Fraction. Particulars: salmonella enterica subsp. enterica serovar typhimurium. In short, it runs like this:
as §1

For data set [4], the system named is Salmonella typhimurium. As to the kind of experiment: Genotoxicity in Salmonella typhimurium TAMix by Ames test in absence of S9 fractions. It counts as toxicity, organism-based. As to conditions: salmonella enterica subsp. enterica serovar typhimurium. The essentials:
as §1

Data set [5] has as its target T1, Fatty-acid amide hydrolase 1 (Rattus norvegicus, UniProt P97612).
T1 sequence (P97612 whole entry): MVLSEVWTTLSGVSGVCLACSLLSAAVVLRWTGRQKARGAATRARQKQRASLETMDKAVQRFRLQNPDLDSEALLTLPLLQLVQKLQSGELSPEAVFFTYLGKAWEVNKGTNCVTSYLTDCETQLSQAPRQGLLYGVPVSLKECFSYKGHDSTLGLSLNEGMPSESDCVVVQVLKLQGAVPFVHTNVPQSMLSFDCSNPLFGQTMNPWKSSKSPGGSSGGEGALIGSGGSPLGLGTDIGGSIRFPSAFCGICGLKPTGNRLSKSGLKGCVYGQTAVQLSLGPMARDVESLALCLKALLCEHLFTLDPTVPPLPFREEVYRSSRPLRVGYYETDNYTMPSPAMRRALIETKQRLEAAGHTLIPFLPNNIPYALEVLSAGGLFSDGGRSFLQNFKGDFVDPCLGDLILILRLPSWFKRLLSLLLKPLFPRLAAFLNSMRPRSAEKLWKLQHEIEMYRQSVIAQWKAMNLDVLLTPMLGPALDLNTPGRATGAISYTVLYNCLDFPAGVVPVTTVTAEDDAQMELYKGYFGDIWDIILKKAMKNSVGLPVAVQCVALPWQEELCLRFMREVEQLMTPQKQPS
As to the kind of experiment: Inhibition of rat FAAH preincubated for 60 mins.

The target in data set [6] is T2, Fatty-acid amide hydrolase 1 (Homo sapiens, UniProt O00519).
T2 sequence (O00519 whole entry): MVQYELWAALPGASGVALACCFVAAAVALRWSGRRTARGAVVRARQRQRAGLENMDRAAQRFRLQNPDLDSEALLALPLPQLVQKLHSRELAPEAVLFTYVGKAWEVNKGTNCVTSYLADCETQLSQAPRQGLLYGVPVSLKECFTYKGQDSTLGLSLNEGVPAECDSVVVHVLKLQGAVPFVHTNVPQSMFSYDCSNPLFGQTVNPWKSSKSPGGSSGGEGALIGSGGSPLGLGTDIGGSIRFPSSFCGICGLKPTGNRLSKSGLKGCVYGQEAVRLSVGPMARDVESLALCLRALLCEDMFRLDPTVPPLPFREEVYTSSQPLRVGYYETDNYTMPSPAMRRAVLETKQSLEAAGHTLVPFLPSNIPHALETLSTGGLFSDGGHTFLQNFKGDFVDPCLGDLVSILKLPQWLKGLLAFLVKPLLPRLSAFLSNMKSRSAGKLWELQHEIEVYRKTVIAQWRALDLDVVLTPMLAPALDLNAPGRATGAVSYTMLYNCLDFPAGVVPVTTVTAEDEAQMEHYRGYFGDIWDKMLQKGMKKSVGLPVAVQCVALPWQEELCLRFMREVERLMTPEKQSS
As to the kind of experiment: Inhibition of human FAAH preincubated for 60 mins.

For orientation: IC50 means the concentration at which inhibition is half-maximal. Read a low IC50 as greater potency in that assay. On to `O=C(Nc1cnc2cccnn12)N1CCN(Cc2cccc(Oc3ccc(Cl)cc3)c2)CC1`, for which the Activity entry in the data set with Salmonella typhimurium [1], with Salmonella typhimurium [2], in the data set with Salmonella typhimurium [3] and in the data set on Salmonella typhimurium [4] was “Non-toxic” each time. The compound also came in with a 50% inhibitory concentration (IC50) in data set [5] of 53 nM.
On to `O=C(Nc1cccc2nsnc12)N1CCN(Cc2cccc(Oc3ccc(Cl)cc3)c2)CC1`, for which the Activity entry in the data set on Salmonella typhimurium [1], in the data set with Salmonella typhimurium [2], in the data set on Salmonella typhimurium [3] and with Salmonella typhimurium [4] was “Non-toxic” each time. Besides, in data set [5], the half-inhibitory concentration (IC50) came to 25 nM.
In the case of `O=C(Nc1cccc2cn[nH]c12)N1CCN(Cc2cccc(Oc3ccc(Cl)cc3)c2)CC1`, the Activity entry in the data set with Salmonella typhimurium [1] and in the data set on Salmonella typhimurium [3] was “Toxic” in each case. In addition, the IC50 in data set [5] worked out at 6000 nM.
As for `Cc1nc2cc(NC(=O)N3CCN(Cc4cccc(Oc5ccc(Cl)cc5)c4)CC3)ccc2o1`, the Activity result with Salmonella typhimurium [1] and in the data set with Salmonella typhimurium [3] was “Toxic” in each case. Moreover, in data set [5], the IC50 came out at 200 nM.
Regarding `O=C(Nc1cncc2ccccc12)N1CCN(Cc2cccc(Oc3ccc(Cl)cc3)c2)CC1`, the Activity result with Salmonella typhimurium [1] and with Salmonella typhimurium [3] was “Toxic” in each case. This compound displayed an IC50 in data set [5] of 8.3 nM.
As for `O=C(Nc1cnc2[nH]ccc2c1)N1CCN(Cc2cccc(Oc3ccc(Cl)cc3)c2)CC1`, the Activity entry in the data set with Salmonella typhimurium [1] and in the data set with Salmonella typhimurium [3] was “Toxic” each time. The same compound had an IC50 in data set [5] of 21 nM.
Consider `O=C(Nc1cnc2cc[nH]c2c1)N1CCN(Cc2cccc(Oc3ccc(Cl)cc3)c2)CC1`, for which the Activity result in the data set with Salmonella typhimurium [1] and with Salmonella typhimurium [3] was “Toxic” each time. This compound also yielded an IC50 in data set [5] of 1100 nM.
Take `O=C(Nc1noc2ccccc12)N1CCN(Cc2cccc(Oc3ccc(Cl)cc3)c2)CC1`: the Activity result in the data set with Salmonella typhimurium [1], with Salmonella typhimurium [2], in the data set on Salmonella typhimurium [3] and with Salmonella typhimurium [4] was “Non-toxic” each time. The compound also returned an IC50 in data set [5] of 8.1 nM.
As for `O=C(Nc1noc2ncccc12)N1CCN(Cc2cccc(Oc3ccc(Cl)cc3)c2)CC1`, the Activity result in the data set on Salmonella typhimurium [1], with Salmonella typhimurium [2], in the data set on Salmonella typhimurium [3] and in the data set on Salmonella typhimurium [4] was “Non-toxic” each time. Half-maximal inhibition in data set [5] (IC50) was put at 14 nM.
As to `O=C(Nc1noc2cnccc12)N1CCN(Cc2cccc(Oc3ccc(Cl)cc3)c2)CC1`, the Activity entry in the data set on Salmonella typhimurium [1], in the data set with Salmonella typhimurium [2], in the data set on Salmonella typhimurium [3] and with Salmonella typhimurium [4] was “Non-toxic” throughout. This compound yielded an IC50 in data set [5] of 0.7 nM.
With `O=C(Nc1noc2ccncc12)N1CCN(Cc2cccc(Oc3ccc(Cl)cc3)c2)CC1`, the Activity entry with Salmonella typhimurium [1], in the data set with Salmonella typhimurium [2], in the data set on Salmonella typhimurium [3] and in the data set on Salmonella typhimurium [4] was “Non-toxic” in each case. Moreover, 2200 nM corresponded to half-maximal inhibition in data set [5] (IC50).
For the compound `O=C(Nc1noc2cccnc12)N1CCN(Cc2cccc(Oc3ccc(Cl)cc3)c2)CC1`, the Activity entry with Salmonella typhimurium [1], in the data set with Salmonella typhimurium [2], with Salmonella typhimurium [3] and in the data set with Salmonella typhimurium [4] was “Non-toxic” each time. In data set [5], the IC50 was determined as 22 nM.
For the compound `O=C(Nc1cnc2ccccn12)N1CCN(Cc2cccc(Oc3ccc(Cl)cc3)c2)CC1`, the Activity result in the data set on Salmonella typhimurium [1], with Salmonella typhimurium [2], in the data set on Salmonella typhimurium [3] and in the data set with Salmonella typhimurium [4] was “Non-toxic” throughout. Further, it took 120 nM to reach half-maximal inhibition in data set [5] (IC50).
On to `O=C(Nc1cn2ccccc2n1)N1CCN(Cc2cccc(Oc3ccc(Cl)cc3)c2)CC1`, for which the Activity entry with Salmonella typhimurium [1], in the data set with Salmonella typhimurium [2], in the data set with Salmonella typhimurium [3] and in the data set on Salmonella typhimurium [4] was “Non-toxic” each time. Moreover, the IC50 in data set [6] and in data set [5] was greater than 10000 nM throughout.
With `O=C(Nc1cccn2ccnc12)N1CCN(Cc2cccc(Oc3ccc(Cl)cc3)c2)CC1`, the Activity entry in the data set on Salmonella typhimurium [1], with Salmonella typhimurium [2], in the data set with Salmonella typhimurium [3] and with Salmonella typhimurium [4] was “Non-toxic” each time. The same compound returned a 50% inhibitory concentration (IC50) in data set [5] of 3500 nM.
Turning to `O=C(Nc1ccn2ccnc2c1)N1CCN(Cc2cccc(Oc3ccc(Cl)cc3)c2)CC1`, the Activity result in the data set with Salmonella typhimurium [1], in the data set with Salmonella typhimurium [2], in the data set with Salmonella typhimurium [3] and in the data set on Salmonella typhimurium [4] was “Toxic” throughout. The 50% inhibitory concentration (IC50) in data set [5] was 2600 nM.
With `O=C(Nc1ccc2nccn2c1)N1CCN(Cc2cccc(Oc3ccc(Cl)cc3)c2)CC1`, the Activity entry in the data set with Salmonella typhimurium [1], in the data set on Salmonella typhimurium [2], in the data set on Salmonella typhimurium [3] and with Salmonella typhimurium [4] was “Non-toxic” in each case. 3600 nM corresponded to half-maximal inhibition in data set [5] (IC50).
For `O=C(Nc1cccc2nccn12)N1CCN(Cc2cccc(Oc3ccc(Cl)cc3)c2)CC1`, the Activity result in the data set with Salmonella typhimurium [1], in the data set with Salmonella typhimurium [2], in the data set on Salmonella typhimurium [3] and with Salmonella typhimurium [4] was “Non-toxic” in each case. Besides, the midpoint of inhibition in data set [5], the IC50, lay at 5.7 nM.
Regarding `O=C(Nc1cc2nccn2cn1)N1CCN(Cc2cccc(Oc3ccc(Cl)cc3)c2)CC1`, the Activity result in the data set with Salmonella typhimurium [1], in the data set on Salmonella typhimurium [2], in the data set with Salmonella typhimurium [3] and with Salmonella typhimurium [4] was “Non-toxic” in each case. Moreover, in data set [5], the half-inhibitory concentration (IC50) is 470 nM.
`O=C(Nc1ccnc2nccn12)N1CCN(Cc2cccc(Oc3ccc(Cl)cc3)c2)CC1`: the Activity result with Salmonella typhimurium [1], in the data set on Salmonella typhimurium [2], in the data set with Salmonella typhimurium [3] and in the data set on Salmonella typhimurium [4] was “Non-toxic” throughout. Also, in data set [5], the IC50 amounted to 24 nM.
Turning to `O=C(Nc1ccn2ccnc2n1)N1CCN(Cc2cccc(Oc3ccc(Cl)cc3)c2)CC1`, the Activity entry in the data set on Salmonella typhimurium [1], in the data set on Salmonella typhimurium [2], in the data set on Salmonella typhimurium [3] and with Salmonella typhimurium [4] was “Non-toxic” each time. For the same compound, in data set [5], the IC50 is 2400 nM.
As to `O=C(Nc1cnccn1)N1CCN(Cc2cccc(Oc3ccc(Cl)cc3)c2)CC1`, the Activity result with Salmonella typhimurium [1], in the data set with Salmonella typhimurium [2], with Salmonella typhimurium [3] and in the data set with Salmonella typhimurium [4] was “Non-toxic” in each case. In data set [5], this compound came in with an IC50 of 150 nM.
`O=C(Nc1cccnn1)N1CCN(Cc2cccc(Oc3ccc(Cl)cc3)c2)CC1`: the Activity entry with Salmonella typhimurium [1], in the data set on Salmonella typhimurium [2], with Salmonella typhimurium [3] and with Salmonella typhimurium [4] was “Non-toxic” each time. Besides, it took 93 nM to reach half-maximal inhibition in data set [5] (IC50).
For `O=C(Nc1cc[nH]n1)N1CCN(Cc2cccc(Oc3ccc(Cl)cc3)c2)CC1`, the Activity entry in the data set on Salmonella typhimurium [1], with Salmonella typhimurium [2], in the data set on Salmonella typhimurium [3] and in the data set on Salmonella typhimurium [4] was “Non-toxic” throughout. Further, the midpoint of inhibition in data set [5], the IC50, lay at 150 nM.
On to `O=C(Nc1nnn[nH]1)N1CCN(Cc2cccc(Oc3ccc(Cl)cc3)c2)CC1`, for which the Activity entry in the data set with Salmonella typhimurium [1], in the data set on Salmonella typhimurium [2], in the data set on Salmonella typhimurium [3] and in the data set with Salmonella typhimurium [4] was “Non-toxic” throughout. In data set [5], this compound displayed an IC50 of 46 nM.
On to `O=C(Nc1ccon1)N1CCN(Cc2cccc(Oc3ccc(Cl)cc3)c2)CC1`, for which the Activity result in the data set with Salmonella typhimurium [1], in the data set with Salmonella typhimurium [2], in the data set on Salmonella typhimurium [3] and with Salmonella typhimurium [4] was “Non-toxic” in each case.
`O=C(Nc1nocc1Cl)N1CCN(Cc2cccc(Oc3ccc(Cl)cc3)c2)CC1`: the Activity result in the data set with Salmonella typhimurium [1], in the data set with Salmonella typhimurium [2], with Salmonella typhimurium [3] and in the data set with Salmonella typhimurium [4] was “Toxic” throughout. This compound also returned a concentration for half-maximal inhibition (IC50) in data set [5] of 20 nM.
Consider `O=C(Nc1cccc2nonc12)N1CCN(Cc2cccc(Oc3ccc(Cl)cc3)c2)CC1`, for which the Activity result in the data set with Salmonella typhimurium [1] and in the data set on Salmonella typhimurium [3] was “Toxic” throughout. Besides, the concentration for half-maximal inhibition (IC50) in data set [5] was determined as 120 nM.
